The results in this text go back to PubChem BioAssay AID588487 (The Scripps Research Institute Molecular Screening Center, 2011).

A word on the inhibition: it is the relative decrease from the control value, in per cent.

Activity calls are given as the source filed them.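 How the source made its calls: active means inhibition of at least 50% against any of four protein arginine deiminase enzymes; inactive means the rest.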

Common to all, as to assay: PAD isozyme probe labeling blockade – biochemical, fluorescence, gel-based ABPP, HTS hits, orthogonal assay for PAD4 inhibitor project, late-stage follow-up (AID 588487)
Experiment [1] deals with Protein-arginine deiminase type-4 (Homo sapiens) (UniProt Q9UM07). The settings on record: recombinant PAD1-4, gel-based ABPP, RFA probe fluorescence; PAD4; at 10 µM; active compounds read high. In short, it runs like this:
(§1)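 System: Recombinant PAD1, PAD2, PAD3 or PAD4 | Input: PAD enzyme 10 µM | Probe or stimulus: RFA fluorescent probe at 1 µM | Compound: One 10 µM dose per compound | Schedule: 15 min compound pre-incubation plus 30 min probe step, 37 °C | Detection: in-gel fluorescence scan of probe-labeled PAD band after SDS-PAGE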

Experiment [2] addresses Protein-arginine deiminase type-2 (Homo sapiens) (UniProt Q9Y2J8). The settings on record: recombinant PAD1-4, gel-based ABPP, RFA probe fluorescence; PAD2; at 10 µM; active compounds read high. Put shortly:
as §1

The target in experiment [3] is Protein-arginine deiminase type-3 (Homo sapiens) (UniProt Q9ULW8). The settings on record: recombinant PAD1-4, gel-based ABPP, RFA probe fluorescence; PAD3; at 10 µM; active compounds read high. Put shortly:
as §1

For experiment [4], the target named is Protein-arginine deiminase type-1 (Homo sapiens) (UniProt Q9ULC6). Conditions: recombinant PAD1-4, gel-based ABPP, RFA probe fluorescence; PAD1; at 10 µM; active compounds read high. Put shortly:
as §1

Protein-arginine deiminase type-3 (Homo sapiens), sequence (Q9ULW8 whole entry, looked up): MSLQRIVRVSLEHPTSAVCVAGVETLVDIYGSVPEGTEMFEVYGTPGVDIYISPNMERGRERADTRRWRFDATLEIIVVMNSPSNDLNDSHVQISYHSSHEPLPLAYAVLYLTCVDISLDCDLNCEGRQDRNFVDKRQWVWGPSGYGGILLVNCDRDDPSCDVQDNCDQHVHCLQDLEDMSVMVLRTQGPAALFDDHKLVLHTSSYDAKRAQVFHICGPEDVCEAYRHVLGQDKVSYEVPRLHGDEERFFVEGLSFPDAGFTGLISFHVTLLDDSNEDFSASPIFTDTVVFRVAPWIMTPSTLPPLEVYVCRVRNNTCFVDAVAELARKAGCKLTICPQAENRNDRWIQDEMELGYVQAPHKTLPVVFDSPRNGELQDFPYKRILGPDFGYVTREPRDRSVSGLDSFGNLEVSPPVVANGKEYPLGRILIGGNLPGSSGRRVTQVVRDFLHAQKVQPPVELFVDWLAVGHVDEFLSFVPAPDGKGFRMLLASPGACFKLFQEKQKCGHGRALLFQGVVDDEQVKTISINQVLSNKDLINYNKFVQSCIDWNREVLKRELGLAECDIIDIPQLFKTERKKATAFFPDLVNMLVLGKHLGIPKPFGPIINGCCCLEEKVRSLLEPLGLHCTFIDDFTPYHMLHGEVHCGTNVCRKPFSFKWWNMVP
Protein-arginine deiminase type-2 (Homo sapiens), sequence (Q9Y2J8 whole entry, looked up): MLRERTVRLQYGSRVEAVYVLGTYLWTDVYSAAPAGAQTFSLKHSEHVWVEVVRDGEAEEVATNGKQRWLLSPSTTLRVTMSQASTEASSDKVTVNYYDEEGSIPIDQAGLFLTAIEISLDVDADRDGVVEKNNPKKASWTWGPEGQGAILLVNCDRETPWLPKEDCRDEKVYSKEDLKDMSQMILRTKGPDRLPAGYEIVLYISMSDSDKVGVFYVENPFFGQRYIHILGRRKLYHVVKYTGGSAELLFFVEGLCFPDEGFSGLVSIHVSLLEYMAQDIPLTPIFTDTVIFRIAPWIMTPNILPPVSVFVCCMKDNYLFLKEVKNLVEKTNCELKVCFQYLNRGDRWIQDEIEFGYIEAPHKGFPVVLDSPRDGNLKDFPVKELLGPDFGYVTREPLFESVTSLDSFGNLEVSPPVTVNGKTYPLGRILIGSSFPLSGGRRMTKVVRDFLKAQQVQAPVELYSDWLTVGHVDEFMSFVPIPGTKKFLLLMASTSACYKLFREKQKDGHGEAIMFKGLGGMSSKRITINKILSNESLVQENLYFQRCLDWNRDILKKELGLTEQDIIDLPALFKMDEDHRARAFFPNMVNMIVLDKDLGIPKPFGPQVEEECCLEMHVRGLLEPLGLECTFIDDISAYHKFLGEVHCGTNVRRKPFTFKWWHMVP
Protein-arginine deiminase type-1 (Homo sapiens), sequence (Q9ULC6 whole entry, looked up): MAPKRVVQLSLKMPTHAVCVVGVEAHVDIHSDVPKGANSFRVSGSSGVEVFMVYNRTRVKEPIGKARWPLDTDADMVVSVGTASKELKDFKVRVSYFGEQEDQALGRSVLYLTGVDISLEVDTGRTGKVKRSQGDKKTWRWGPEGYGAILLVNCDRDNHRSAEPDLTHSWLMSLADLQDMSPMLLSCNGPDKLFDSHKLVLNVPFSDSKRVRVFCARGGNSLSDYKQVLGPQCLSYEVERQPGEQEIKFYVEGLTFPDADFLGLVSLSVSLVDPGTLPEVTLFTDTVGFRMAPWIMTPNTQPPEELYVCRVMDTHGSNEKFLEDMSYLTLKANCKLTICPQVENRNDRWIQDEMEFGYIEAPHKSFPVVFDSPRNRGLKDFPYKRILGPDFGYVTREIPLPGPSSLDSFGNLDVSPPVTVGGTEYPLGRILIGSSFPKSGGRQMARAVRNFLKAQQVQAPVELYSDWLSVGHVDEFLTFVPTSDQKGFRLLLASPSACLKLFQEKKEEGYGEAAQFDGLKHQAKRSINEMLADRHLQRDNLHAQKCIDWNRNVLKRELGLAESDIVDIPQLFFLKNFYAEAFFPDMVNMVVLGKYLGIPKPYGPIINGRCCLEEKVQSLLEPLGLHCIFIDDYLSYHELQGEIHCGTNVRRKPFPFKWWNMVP
Protein-arginine deiminase type-4 (Homo sapiens), sequence (Q9UM07 whole entry, looked up): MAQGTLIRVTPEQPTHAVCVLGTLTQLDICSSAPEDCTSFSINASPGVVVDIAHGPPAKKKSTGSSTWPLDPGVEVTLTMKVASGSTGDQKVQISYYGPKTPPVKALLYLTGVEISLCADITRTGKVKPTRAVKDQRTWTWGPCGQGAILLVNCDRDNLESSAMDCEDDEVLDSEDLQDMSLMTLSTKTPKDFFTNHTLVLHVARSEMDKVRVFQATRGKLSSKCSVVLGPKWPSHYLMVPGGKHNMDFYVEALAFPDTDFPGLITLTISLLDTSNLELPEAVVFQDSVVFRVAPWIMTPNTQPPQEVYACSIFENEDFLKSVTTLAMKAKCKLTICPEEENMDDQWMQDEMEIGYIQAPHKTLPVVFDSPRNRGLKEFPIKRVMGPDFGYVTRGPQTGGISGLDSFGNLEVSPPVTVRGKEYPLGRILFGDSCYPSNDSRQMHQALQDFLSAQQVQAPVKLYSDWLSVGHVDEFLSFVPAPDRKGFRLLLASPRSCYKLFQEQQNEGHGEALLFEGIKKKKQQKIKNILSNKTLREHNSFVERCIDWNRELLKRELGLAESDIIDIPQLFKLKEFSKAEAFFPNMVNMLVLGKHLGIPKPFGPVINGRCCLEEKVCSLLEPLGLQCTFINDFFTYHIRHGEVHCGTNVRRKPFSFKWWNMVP

On to `Cc1ccc(C2CC(=O)Oc3cc(O)ccc32)cc1` (stereo not given), for which the inhibition in experiment [1] was -30% (inactive); in experiment [2], -2% (inactive); in experiment [3], 43% (inactive); in experiment [4], 40% (inactive).

For the molecule `COc1cc(NC2c3ccccc3C(=O)N2Cc2ccccc2Cl)cc(OC)c1` (stereo not given), the inhibition was 18% (inactive) in experiment [1], 17% (inactive) in experiment [2], -3% (inactive) in experiment [3] and 38% (inactive) in experiment [4].

For the molecule `CCOc1ccccc1C(=O)NCC(=O)NCCCc1ccccc1`, the inhibition in experiment [1] was 31% (inactive); in experiment [2], 26% (inactive); in experiment [3], 11% (inactive); in experiment [4] it was -8% (inactive).

Regarding `Cc1nn(-c2ccccc2)c(C)c1NC(=O)COc1ccc(Cl)cc1Cl`, the inhibition in experiment [1] is 12% (inactive); in experiment [2], 29% (inactive); in experiment [3] it was 57%; in experiment [4], 2% (inactive).

Regarding `Cc1c(C(=O)N2CCCCC2)c(S(=O)(=O)N2CCN(c3ccc(Cl)cc3)CC2)c(C)n1C`, the inhibition in experiment [1] is 67%; in experiment [2], 6% (inactive); in experiment [3] it was 26% (inactive); in experiment [4] it was -25% (inactive).
